Experimental data published in ChEMBL document CHEMBL1806410, “Design and synthesis of pyridine-substituted itraconazole analogues with improved antifungal activities, water solubility and bioavailability” (Bioorg Med Chem Lett, 2011).
≈ marks a conversion by molar mass, not a printed value.

What was measured:
[1] = Half life in rat at 10 mg/kg, po administered as single dose; assay type: ADME, organism-based; design: dose 10 mg/kg, route oral; conditions: in vivo
Method in brief: (§1)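 Rats received a single dose of compound, either oral (10 mg/kg) or intravenous (10, 5 or 2.5 mg/kg). Plasma levels were followed, and the reported parameters were Cmax, Tmax, AUC0–t, half-life, clearance and bioavailability (F).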

[2] = Half life in rat at 2.5 mg/kg, iv administered as single dose; assay type: ADME, organism-based; design: dose 2.5 mg/kg, route intravenous; conditions: in vivo
Method in brief: (§2)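 Rats received a single iv dose. Drug levels were measured in plasma. Parameters came from the plasma concentration–time data: AUC over 0–t in ng h/mL, clearance (CL) in L/h/kg, and half-life in h.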

[3] = Clearance in rat at 2.5 mg/kg, iv administered as single dose; assay type: ADME, organism-based; design: dose 2.5 mg/kg, route intravenous; conditions: in vivo; method in brief: as §2
[4] = Oral bioavailability in rat at 10 mg/kg, administered as single dose; assay type: ADME, organism-based; conditions: in vivo; method in brief: as §1
[5] = test system: Salmonella typhimurium; test: Mutagenic activity in Salmonella Typhimurium assessed as number of revertants colonies after 48 hrs by Ames test; assay type: toxicity, organism-based; conditions: salmonella enterica subsp. enterica serovar typhimurium
Method in brief: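 Plate incorporation protocol without S9 mix. About 10^9 bacterial cells in culture medium were mixed with test compound in DMSO and poured onto hardened agar, in triplicate plates. Plates were incubated at 37 °C for 48 h, then revertant colonies were counted and reported as mean ± standard deviation.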

[6] = Acute toxicity in po dosed ICR mouse assessed as mortality after 10 days; assay type: organism-based; conditions: in vivo
Method in brief: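 Single oral dose on day 0 at 100, 144, 207, 299, 430 or 619 mg/kg. Animals were watched continuously for 10 days, recording deaths and signs of toxicity. LD50 was calculated by a modified Kaber method.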

[7] = test system: Candida albicans; test: Antifungal activity against Candida albicans JLC 30364 by broth microdilution method; assay type: functional
Method in brief: (§3)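 MICs were determined by broth microdilution following NCCLS guidelines (M38-P for filamentous fungi). The panel covered four yeast species and two Aspergillus species, with two strains per species. Itraconazole served as positive control.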

[8] = test system: Candida albicans; test: Antifungal activity against Candida albicans JLC 31374 by broth microdilution method; assay type: functional; method in brief: as §3
[9] = test system: Candida parapsilosis; test: Antifungal activity against Candida parapsilosis JLC 30365 by broth microdilution method; assay type: functional; conditions: Lodderomyces parapsilosis; method in brief: as §3
[10] = test system: Candida parapsilosis; test: Antifungal activity against Candida parapsilosis JLC 30275 by broth microdilution method; assay type: functional; conditions: Lodderomyces parapsilosis; method in brief: as §3
[11] = test system: Pichia kudriavzevii; test: Antifungal activity against Candida krusei JLC 30366 by broth microdilution method; assay type: functional; method in brief: as §3
[12] = test system: Pichia kudriavzevii; test: Antifungal activity against Candida krusei JLC 30386 by broth microdilution method; assay type: functional; method in brief: as §3
[13] = test system: Cryptococcus neoformans; test: Antifungal activity against Cryptococcus neoformans JLC 50122 by broth microdilution method; assay type: functional; method in brief: as §3
[14] = test system: Cryptococcus neoformans; test: Antifungal activity against Cryptococcus neoformans JLC 50123 by broth microdilution method; assay type: functional; method in brief: as §3
[15] = test system: Aspergillus fumigatus; test: Antifungal activity against Aspergillus fumigatus JLC 30506 by broth microdilution method; assay type: functional; method in brief: as §3
[16] = test system: Aspergillus fumigatus; test: Antifungal activity against Aspergillus fumigatus JLC 30883 by broth microdilution method; assay type: functional; method in brief: as §3
[17] = test system: Aspergillus flavus; test: Antifungal activity against Aspergillus flavus JLC 30784 by broth microdilution method; assay type: functional; method in brief: as §3
[18] = test system: Aspergillus flavus; test: Antifungal activity against Aspergillus flavus JLC 40437 by broth microdilution method; assay type: functional; method in brief: as §3
[19] = Solubility of the compound in water at pH 1.2; assay type: physicochemical; conditions: water, read-out: solubility
[20] = Cmax in rat at 10 mg/kg, po administered as single dose; assay type: ADME, organism-based; design: dose 10 mg/kg, route oral; conditions: in vivo; method in brief: as §1
[21] = Tmax in rat at 10 mg/kg, po administered as single dose; assay type: ADME, organism-based; design: dose 10 mg/kg, route oral; conditions: in vivo; method in brief: as §1
[22] = AUC (0 to t) in rat at 10 mg/kg, po administered as single dose; assay type: ADME, organism-based; design: dose 10 mg/kg, route oral; conditions: plasma; method in brief: as §1
[23] = AUC (0 to t) in rat at 2.5 mg/kg, iv administered as single dose; assay type: ADME, organism-based; design: dose 2.5 mg/kg, route intravenous; conditions: plasma; method in brief: as §2

With `CC(C)(CO)Cn1ncn(-c2ccc(N3CCN(c4ccc(OC[C@H]5CO[C@](Cn6cncn6)(c6ccc(F)cc6F)O5)cc4)CC3)cn2)c1=O` the half-life [1] was 3.41 h, the half-life [2] was 2.3 h and the clearance [3] was 36.7 mL/min/kg. The bioavailability [4] was 42.2%, the Activity [5] was “Non-toxic” and the LD50 at 240 h [6] was 278 mg/kg. It also gave an MIC [7] of 0.0156 µg/mL (≈ 0.0222 µM), an MIC [8] of 0.0156 µg/mL (≈ 0.0222 µM) and an MIC [9] of less than 0.0156 µg/mL. The MIC [10] was less than 0.0156 µg/mL, the MIC [11] was less than 0.0156 µg/mL and the MIC [12] was less than 0.0156 µg/mL. It also gave an MIC [13] of less than 0.0156 µg/mL, an MIC [14] of less than 0.0156 µg/mL and an MIC [15] of 0.03 µg/mL (≈ 0.0426 µM). For the same compound, the MIC [16] was 0.03 µg/mL (≈ 0.0426 µM), the MIC [17] was less than 0.0156 µg/mL and the MIC [18] was less than 0.0156 µg/mL. It also gave a solubility [19] of 190 µg/mL (≈ 270 µM), a Cmax [20] of 297 ng/mL and a Tmax [21] of 3 h. The AUC(0-t) [22] was 1900 ng·h/mL and the AUC(0-t) [23] was 1120 ng·h/mL.
